{"data": "Experimental data of several laboratories", "target": "Phosphatidylinositol 4,5-bisphosphate 3-kinase catalytic subunit beta isoform (PIK3CB, Homo sapiens, UniProt P42338)", "note": "Lines come from different studies, so protocols differ."}
{"SMILES": "Nc1ncnc2occ(-c3ccc(NC(=O)Nc4cc(C(F)(F)F)ccc4F)cc3)c12", "test": "cell-free assay, inhibitor", "setting": "20 µM", "quantity": "remaining signal", "value": "86%"}
{"SMILES": "CS(=O)(=O)Nc1cc(-c2ccc3ncnc(Nc4ccc(F)c(Cl)c4)c3c2)cnc1Cl", "test": "enzyme activity, inhibitor, FRET", "setting": "10 µM", "quantity": "inhibition", "value": "90 to 100%"}
{"SMILES": "CCOCCn1cc(C(=O)Nc2ccc(-n3nc(-c4cccnc4)cc3C(F)(F)F)cn2)ccc1=O", "test": "cell-free assay, competition with immobilised ligand", "setting": "1 µM", "quantity": "remaining binding", "value": "82%"}
{"SMILES": "CNc1cc(Oc2cc(C(=O)Nc3cc(N4CCN(C)CC4)cc(C(F)(F)F)c3)ccc2C)ncn1", "test": "target engagement in cells, inhibitor, chemoproteomics", "system": "Huh-7", "setting": "1 µM", "quantity": "inhibition", "value": "-11.6%"}
{"SMILES": "O=C(N1CCS(=O)(=O)CC1)N1C[C@H](c2ccc(OC(F)(F)F)cc2)C[C@H](c2nc(C3CC3)no2)C1", "test": "cell-free assay, competition with immobilised ligand", "setting": "1 µM", "quantity": "remaining binding", "value": "66%"}
{"SMILES": "COc1cccc2c(NCc3ccccc3)nc(-n3c(N)nc4ccccc43)nc12", "test": "target engagement in cells, inhibitor, chemoproteomics", "setting": "20 mM", "quantity": "inhibition", "value": "5.6%"}
{"SMILES": "COc1cc(-c2cc(-c3ccc(N4CCNCC4)cc3)cnc2C)cc(OC)c1OC", "test": "enzyme activity, inhibitor", "setting": "1 µM", "quantity": "inhibition", "value": "6%"}
{"SMILES": "CCCCNc1ncc2c(-c3ccc(F)cc3)nn(C[C@H]3CC[C@H](N)CC3)c2n1", "test": "target engagement in cells, inhibitor, chemoproteomics", "setting": "20 mM", "quantity": "inhibition", "value": "16.7%"}
{"SMILES": "Cc1ccc(C(=O)Nc2ccc(CN3CCN(C)CC3)c(C(F)(F)F)c2)cc1C#Cc1cnc2cccnn12", "test": "enzyme activity, inhibitor", "setting": "23.5 nM", "quantity": "remaining activity", "value": "99%"}
